The values below come from ChEMBL document CHEMBL1123247, “Nucleoside conjugates. 7. Synthesis and antitumor activity of 1-beta-D-arabinofuranosylcytosine conjugates of ether lipids” (J Med Chem, 1986).

The test system of experiment [1] is L1210. In words: Antitumor activity was determined against the ip implanted L1210 leukemia in mice by percent increase in life span at 80 mg/kg (treatment of 1-5qd schedule) dosage. The format is functional, Mus musculus. To be noted: route intraperitoneal. Put shortly:
(§1)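 DBA/2J mice in groups of 6 (wt 23-28 g) were inoculated ip with 1×10^6 L1210 cells on day 0. Dosing was ip from 24 h, in 0.9% NaCl with 0.5% Tween-80 (conjugates sonicated), across a range of doses. Mice were observed daily until death or 45 days. Median T/C was computed from survivors per NCI protocols, and ILS = (T/C − 1)×100.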

The subject of experiment [2] is L1210. In words: Antitumor activity against ic implanted L1210 lymphoid leukemia in mice expressed as active dose range (1 qd treatment schedule) required to produce increase in life span by >25% was determined; Range is 200-500.
The test system of experiment [3] is L1210. The experiment can be described thus: Antitumor activity against ip implanted L1210 leukemia in mice expressed as active dose range (1-5qd treatment schedule) required to produce increase in life span by >25% was determined; Range is 40-80. The experiment is classed as functional, Mus musculus. Put shortly:
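DBA/2J mice, groups of 6 (23-28 g), were inoculated ip with 1 × 10^6 L1210 cells on day 0. Dosing was ip from 24 h, in 0.9% NaCl with 0.5% Tween-80 (sonicated solution or suspension). Mice were observed daily until death or day 45. Median survival T/C followed NCI protocols, and ILS = (T/C − 1) × 100. Active range means doses giving ILS ≥25%; optimal dose means greatest ILS.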

Experiment [4] deals with P388. In words: Antitumor activity was determined against the ip implanted P388 leukemia in mice by change in […] at 60 mg/kg (treatment of 1-5qd schedule) dosage. The format is functional, Mus musculus. Conditions: route intraperitoneal. Put shortly:
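P388 leukemia, 1×10^6 cells implanted ip on day 0 into DBA/2J mice, groups of 6 (wt 23-33 g). Dosing ip started 24 h post-inoculation, vehicle 0.9% NaCl containing 0.5% Tween-80. Animals were observed daily until death or 45 days. Outputs were weight change, median survival T/C from survivors per NCI protocols, and %ILS = (T/C − 1) × 100.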

In experiment [5] the test system is L1210. In words: Antitumor activity was determined against the ic implanted L1210 lymphoid leukemia in mice by percent increase in life span at 100 mg/kg (treatment of 1-5qd schedule) dosage. The format is functional, Mus musculus. Put shortly:
(§2)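 DBA/2J mice, groups of 6 (26-32 g), got 1 × 10^5 L1210 cells ic on day 0. Dosing was ip starting 24 h later, as a sonicated solution or suspension in 0.9% NaCl with 0.5% Tween-80, over a wide dose range. Mice were followed daily until death. Median survival T/C was taken from survivors per NCI protocols, and ILS = (T/C − 1) × 100. Active range means doses giving ILS ≥25%; optimal dose means greatest ILS.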

Experiment [6] has as its system L1210. The experiment can be described thus: Antitumor activity against ic implanted L1210 lymphoid leukemia in mice expressed as active dose range (1, 5, 9qd treatment schedule) required to produce increase in life span by >25% was determined; Range is 100-167. The format is functional, Mus musculus. Put shortly: as §2
In experiment [7] the test system is L1210. The experiment can be described thus: Antitumor activity was determined against the ic implanted L1210 lymphoid leukemia in mice by percent increase in life span at 500 mg/kg (treatment of 1qd schedule) dosage.
Experiment [8] deals with L1210. In words: Antitumor activity was determined against the ip implanted L1210 leukemia in mice by 45-day survivors in mice at 200 mg/kg (treatment of 1-5qd schedule) dosage. The experiment is classed as functional, Mus musculus. Conditions: route intraperitoneal. In short, it runs like this:
as §1

The test system of experiment [9] is P388. The experiment can be described thus: Antitumor activity against ip implanted P388 leukemia in mice expressed as active dose range (1-5qd treatment schedule) required to produce increase in life span by >25% was determined; Range is 20-200. The format is functional, Mus musculus. In short, it runs like this:
(§3)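 P388 leukemia: 1 × 10^6 cells were given ip on day 0 to DBA/2J mice, groups of 6 (23-33 g). Treatment was ip from 24 h after inoculation, vehicle 0.9% NaCl with 0.5% Tween-80. Mice were observed daily until death or 45 days. Median survival T/C was calculated from survivors per NCI protocols, and ILS = (T/C − 1) × 100. Active range means doses giving ILS ≥25%; optimal dose means greatest ILS.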

Experiment [10] has as its system L1210. In words: Antitumor activity was determined against the ic implanted L1210 lymphoid leukemia in mice by change in […] at 100 mg/kg (treatment of 1-9qd schedule) dosage. The format is functional, Mus musculus. Put shortly: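 DBA/2J mice, 6 per group (wt 26-32 g), inoculated ic with 1×10^5 L1210 cells on day 0. Dosing ip began 24 h after inoculation, with a sonicated solution or suspension in 0.9% NaCl containing 0.5% Tween-80, given over a range of doses. Animals were followed daily until death. Body weight change, median survival T/C, and %ILS = (T/C − 1) × 100 were computed from survivors per NCI protocols.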

Experiment [11] relates to L1210. The experiment can be described thus: Antitumor activity was determined against the ic implanted L1210 lymphoid leukemia in mice by percent increase in life span at 300 mg/kg (treatment of 1-5qd schedule) dosage. The format is functional, Mus musculus. Put shortly: as §2
Experiment [12] has as its system L1210. In words: Antitumor activity was determined against the ip implanted L1210 leukemia in mice by change in […] at 400 mg/kg (treatment of 1-5qd schedule) dosage. To be noted: dose 200 mg/kg; route intraperitoneal; in the assay text read “200 mg/kg” for “400 mg/kg”. The format is functional, Mus musculus. Put shortly: (§4)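 DBA/2J mice, 6 per group (wt 23-28 g), inoculated ip with 1×10^6 L1210 cells on day 0. Treatment was given ip in 0.9% NaCl with 0.5% Tween-80, starting 24 h later. Weight change was taken on day 8. Mice were observed daily until death or 45 days. Median survival T/C and %ILS = (T/C − 1) × 100 came from survivors per NCI protocols, and 45-day survivors were counted.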

Experiment [13] concerns Non-small cell lung cancer cell line. In words: Compound was tested for the inhibition of non- small cell lung cancer. The format is functional, cell-based. To be noted: Homo sapiens. Put shortly: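 Human leukemia and solid tumor cells in culture were exposed to compound for 48 h. Viability was scored by trypan blue dye exclusion. IC50 (50% inhibition) was estimated from response curves of three separate experiments.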

Experiment [14] deals with L1210. The experiment can be described thus: Antitumor activity was determined against the ip implanted L1210 leukemia in mice by change in […] at 100 mg/kg (treatment of 1-5qd schedule) dosage. The experiment is classed as functional, Mus musculus. To be noted: route intraperitoneal. In short, it runs like this:
as §4

In experiment [15] the test system is L1210. The experiment can be described thus: Antitumor activity was determined against the ic implanted L1210 lymphoid leukemia in mice by range in survival days at 133 mg/kg (1,5,9qd treatment schedule) dosage; Range is 15-22. The format is functional, Mus musculus.
Experiment [16] has as its system L1210. The experiment can be described thus: Antitumor activity was determined against the ip implanted L1210 leukemia in mice by percent increase in life span at 300 mg/kg (treatment of 1qd schedule) dosage. The format is functional, Mus musculus. To be noted: route intraperitoneal. In short, it runs like this:
as §1

For experiment [17], the system named is L1210. In words: Antitumor activity was determined against the ip implanted L1210 leukemia in mice by percent increase in life span at 40 mg/kg (treatment of 1-5qd schedule) dosage. The experiment is classed as functional, Mus musculus. To be noted: route intraperitoneal. Put shortly: as §1
The subject of experiment [18] is P388. The experiment can be described thus: Antitumor activity was determined against the ip implanted P388 leukemia in mice by range in survival days at 500 mg/kg (1 qd treatment schedule) dosage; Range is 35->45. To be noted: route intraperitoneal.
For experiment [19], the system named is P388. The experiment can be described thus: Antitumor activity against ip implanted P388 leukemia in mice expressed as active dose range (1,5,9qd treatment schedule) required to produce increase in life span by >25% was determined; Range is 100-167. The experiment is classed as functional, Mus musculus. In short, it runs like this: as §3

Regarding `CCCCCCCCCCCCCCCCOCC(COP(=O)(O)OP(=O)(O)OC[C@H]1O[C@@H](n2ccc(N)nc2=O)[C@@H](O)[C@@H]1O)OC(=O)CCCCCCCCCCCCCCC` (mixture of isomers), the ILS with L1210 [1] is recorded as 264; in the experiment on L1210 [5] it was 214; with L1210 [7], 229. In addition, the results for the Active dose range in the experiment with L1210 [2], in the experiment on L1210 [3] and in the experiment with L1210 [6] were 200 mg/kg/day, 40 mg/kg/day and 100 mg/kg/day, respectively. Further, in the experiment with P388 [4], the Weight change is recorded as -3.3 g mouse-1.
In turn, `Nc1ccn([C@@H]2O[C@H](CO)[C@@H](O)[C@@H]2O)c(=O)n1` [CYTARABINE] came in with a Survivors with L1210 [8] of 0. This compound showed an Active dose range in the experiment with P388 [9] of 20 mg/kg/day. The Weight change is given as -5.8 with L1210 [10] and -2.9 g mouse-1 in the experiment with L1210 [12]. For the same compound, the ILS with L1210 [11] came to 129. The same compound had an IC50 in [13] of 34 µM.
As for `CCCCCCCCCCCCCCCCCCOCC(COP(=O)(O)OP(=O)(O)OC[C@H]1O[C@@H](n2ccc(N)nc2=O)[C@@H](O)[C@@H]1O)OC(=O)CCCCCCCCCCCCCCC` (mixture of isomers), the Weight change with L1210 [14] is recorded as -0.95 g mouse-1.
As for `CCCCCCCCCCCCCCCC(=O)OC[C@H](COP(=O)(O)OP(=O)(O)OC[C@H]1O[C@@H](n2ccc(N)nc2=O)[C@@H](O)[C@@H]1O)OC(=O)CCCCCCCCCCCCCCC`, the results for the Range in the experiment on L1210 [15] and in the experiment on P388 [18] were 15 and 35, respectively. For the same compound, the ILS is reported as 215 with L1210 [16] and 275 in the experiment with L1210 [17]. Besides, the Active dose range with P388 [19] came out at 100 mg/kg/day.

In general, IC50 refers to the point on the concentration scale where inhibition reaches its midpoint.
